Measurements as given in ChEMBL document CHEMBL4689842, “EUbOPEN Chemogenomics Library wave 1” (2021).
“And” between values parts separate entries of the source, which are not always exact repeats. Equal entries are not always repeated.

Test system: Fibroblast
Assay: Multiplex assay against human fibroblast
Assay type: toxicity, cell-based
Method in brief: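 Cells were classed with CellPathfinder machine-learning gating, first as Hoechst high-intensity objects or normal cells, then (normal cells) as healthy, pyknosed or fragmented nuclei, and finally (pyknosed cells) as mitotic or apoptotic. Staining of live cells at seeding used Hoechst33342, BioTracker Green Microtubule Cytoskeleton Dye, MitoTracker Red and Annexin V Alexa Fluor 680, with imaging on a CQ1 microscope at 37°C and 5% CO2 after compound addition. Tubulin, mitochondrial-mass and membrane-permeability phenotypes are per cents of healthy-nucleus cells.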

[1] = 12 h, 1 µM, compound concentration 1 uM, replicate 1
[2] = 12 h, 1 µM, compound concentration 1 uM, replicate 2
[3] = 24 h, 1 µM, compound concentration 1 uM, replicate 1
[4] = 24 h, 1 µM, compound concentration 1 uM, replicate 2
[5] = 12 h, 10 µM, compound concentration 10 uM, replicate 1
[6] = 12 h, 10 µM, compound concentration 10 uM, replicate 2
[7] = 24 h, 10 µM, compound concentration 10 uM, replicate 1
[8] = 24 h, 10 µM, compound concentration 10 uM, replicate 2
[9] = 48 h, 1 µM, compound concentration 1 uM, replicate 1
[10] = 48 h, 1 µM, compound concentration 1 uM, replicate 2
[11] = 48 h, 10 µM, compound concentration 10 uM, replicate 1
[12] = 48 h, 10 µM, compound concentration 10 uM, replicate 2

Structure (SMILES): Cn1cc(C2=C(c3cn(C4CCN(Cc5ccccn5)CC4)c4ccccc34)C(=O)NC2=O)c2ccccc21 [ENZASTAURIN]
- Population Apoptotic (%) [1]: 79% and 42%
- Population Fragmented Nuclei (%) [1]: 34% and 40%
- Population Healthy Nuclei (%) [1]: 49% and 35%
- Population Membrane Permeable-Phenotype (%) [1]: 8% and 7%
- Population Mitotic Cells (%) [1]: 20% and 57%
- Population Normal (%) [1]: 84% and 33%
- Population Pyknosed Nuclei (%) [1]: 15% and 23%
- Total Cell Count [1]: 220 and 479
- Population Apoptotic (%) [2]: 66% and 55%
- Population Fragmented Nuclei (%) [2]: 70% and 45%
- Population Healthy Nuclei (%) [2]: 19% and 34%
- Population Hoechst High Intensity Objects (%) [2]: 30% and 51%
- Population Membrane Permeable-Phenotype (%) [2]: 16% and 0%
- Population Mitochondria Different-Phenotype (%) [2]: 25% and 60%
- Population Mitotic Cells (%) [2]: 33% and 44%
- Population Normal (%) [2]: 69% and 48%
- Population Pyknosed Nuclei (%) [2]: 9% and 20%
- Total Cell Count [2]: 88 and 91
- Population Apoptotic (%) [3]: 64% and 73%
- Population Fragmented Nuclei (%) [3]: 47% and 27%
- Population Healthy Nuclei (%) [3]: 23% and 58%
- Population Membrane Permeable-Phenotype (%) [3]: 6% and 3%
- Population Mitotic Cells (%) [3]: 35% and 26%
- Population Normal (%) [3]: 28% and 83%
- Population Pyknosed Nuclei (%) [3]: 28% and 13%
- Total Cell Count [3]: 427 and 225
- Population Apoptotic (%) [4]: 33% and 90%
- Population Fragmented Nuclei (%) [4]: 67% and 50%
- Population Healthy Nuclei (%) [4]: 26% and 19%
- Population Hoechst High Intensity Objects (%) [4]: 34% and 50%
- Population Membrane Permeable-Phenotype (%) [4]: 7% and 14%
- Population Normal (%) [4]: 65% and 49%
- Total Cell Count [4]: 75 and 73

Structure (SMILES): O=C(NCCCC1CCCCC1)c1ccc(CNC(=O)c2cnn(-c3ccccc3)c2C(F)(F)F)cc1 [SR-321]
- Population Apoptotic (%) [1]: 68% [middle of 4 runs]
- Population Fragmented Nuclei (%) [1]: 20% and 21% and 28%
- Population Healthy Nuclei (%) [1]: 35% and 39% and 42%
- Population Hoechst High Intensity Objects (%) [1]: 12% and 11% and 10%
- Population Mitochondria Different-Phenotype (%) [1]: 13% [middle of 4 runs]
- Population Mitotic Cells (%) [1]: 36% [middle of 4 runs]
- Population Normal (%) [1]: 87% and 88% and 89%
- Population Pyknosed Nuclei (%) [1]: 39% [middle of 4 runs]
- Total Cell Count [1]: 176 [middle of 4 runs]
- Population Membrane Permeable-Phenotype (%) [2]: 14% and 0% and 22%
- Population Normal (%) [2]: 91% and 78% and 92% and 56%
- Population Pyknosed Nuclei (%) [2]: 5% and 6% and 4%
- Total Cell Count [2]: 72 [middle of 4 runs]
- Population Apoptotic (%) [5]: 50% and 60% and 77%
- Population Fragmented Nuclei (%) [5]: 23% [middle of 4 runs]
- Population Healthy Nuclei (%) [5]: 36% and 34% and 55%
- Population Hoechst High Intensity Objects (%) [5]: 10% and 9% and 6%
- Population Mitotic Cells (%) [5]: 49% [middle of 4 runs]
- Population Normal (%) [5]: 89% and 90% and 93%
- Population Pyknosed Nuclei (%) [5]: 46% and 38% and 43%
- Total Cell Count [5]: 161 [middle of 4 runs]
- Population Healthy Nuclei (%) [6]: 71% and 66% and 69%
- Population Membrane Permeable-Phenotype (%) [6]: 5% and 2% and 0%
- Population Mitotic Cells (%) [6]: 80% and 81% and 44%
- Population Normal (%) [6]: 73% and 94% and 91% and 70%
- Total Cell Count [6]: 103 [middle of 4 runs]
- Population Apoptotic (%) [3]: 31% and 58% and 66%
- Population Fragmented Nuclei (%) [3]: 20% [middle of 4 runs]
- Population Healthy Nuclei (%) [3]: 48% [middle of 4 runs]
- Population Hoechst High Intensity Objects (%) [3]: 13% [middle of 4 runs]
- Population Mitochondria Different-Phenotype (%) [3]: 6% [middle of 4 runs]
- Population Mitotic Cells (%) [3]: 68% and 41% and 33%
- Population Normal (%) [3]: 86% and 90% and 82% and 87%
- Population Pyknosed Nuclei (%) [3]: 33% [middle of 4 runs]
- Total Cell Count [3]: 174 [middle of 4 runs]
- Population Membrane Permeable-Phenotype (%) [4]: 4% [middle of 4 runs]
- Population Mitochondria Different-Phenotype (%) [4]: 19% and 12% and 7%
- Population Mitotic Cells (%) [4]: 100% and 40% and 60%
- Population Normal (%) [4]: 85% and 95% and 89% and 56%
- Total Cell Count [4]: 79 [middle of 4 runs]
- Population Apoptotic (%) [7]: 50% and 57% and 51% and 64%
- Population Fragmented Nuclei (%) [7]: 16% and 31% and 23%
- Population Healthy Nuclei (%) [7]: 42% [middle of 4 runs]
- Population Hoechst High Intensity Objects (%) [7]: 12% [middle of 4 runs]
- Population Mitotic Cells (%) [7]: 49% and 42% and 48% and 35%
- Population Normal (%) [7]: 85% and 90% and 89% and 87%
- Population Pyknosed Nuclei (%) [7]: 46% and 36% and 34%
- Total Cell Count [7]: 148 [middle of 4 runs]
- Population Apoptotic (%) [8]: 33% and 44%
- Population Fragmented Nuclei (%) [8]: 20% and 42%
- Population Healthy Nuclei (%) [8]: 67% and 65% and 40%
- Population Membrane Permeable-Phenotype (%) [8]: 4% [middle of 4 runs]
- Population Mitotic Cells (%) [8]: 50% and 66% and 55%
- Population Normal (%) [8]: 93% and 81% and 92% and 63%
- Population Pyknosed Nuclei (%) [8]: 15% [middle of 4 runs]
- Total Cell Count [8]: 103 [middle of 4 runs]
- Population Apoptotic (%) [9]: 75% and 54% and 59%
- Population Fragmented Nuclei (%) [9]: 29% and 25% and 21%
- Population Healthy Nuclei (%) [9]: 44% and 51% and 53%
- Population Hoechst High Intensity Objects (%) [9]: 16% and 14% and 15%
- Population Membrane Permeable-Phenotype (%) [9]: 36% and 26% and 20%
- Population Mitochondria Different-Phenotype (%) [9]: 2% and 6%
- Population Mitotic Cells (%) [9]: 24% and 45% and 40%
- Population Normal (%) [9]: 83% and 85% and 84%
- Population Pyknosed Nuclei (%) [9]: 26% and 22% and 24%
- Population Tubulin-Different-Phenotype (%) [9]: 38% and 34% and 20%
- Total Cell Count [9]: 132 and 170 and 130
- Population Fragmented Nuclei (%) [10]: 14% and 19% and 13%
- Population Healthy Nuclei (%) [10]: 85% and 80%
- Population Hoechst High Intensity Objects (%) [10]: 13% and 9%
- Population Membrane Permeable-Phenotype (%) [10]: 16% and 10%
- Population Mitochondria Different-Phenotype (%) [10]: 1% and 0%
- Population Mitotic Cells (%) [10]: 0%
- Population Normal (%) [10]: 86% and 90%
- Population Pyknosed Nuclei (%) [10]: 1% and 0%
- Population Tubulin-Different-Phenotype (%) [10]: 28% and 17% and 14%
- Total Cell Count [10]: 116 and 92 and 152
- Population Apoptotic (%) [11]: 63% and 65% and 75%
- Population Fragmented Nuclei (%) [11]: 27% and 40% and 39%
- Population Healthy Nuclei (%) [11]: 39% and 42%
- Population Hoechst High Intensity Objects (%) [11]: 15% and 13% and 9%
- Population Membrane Permeable-Phenotype (%) [11]: 15% and 23% and 22%
- Population Mitochondria Different-Phenotype (%) [11]: 10% and 23% and 14%
- Population Mitotic Cells (%) [11]: 36% and 35% and 24%
- Population Normal (%) [11]: 84% and 86% and 90%
- Population Pyknosed Nuclei (%) [11]: 33% and 16% and 21%
- Population Tubulin-Different-Phenotype (%) [11]: 46% and 52% and 68%
- Total Cell Count [11]: 117 and 138 and 152
- Population Apoptotic (%) [12]: 50% and 100%
- Population Fragmented Nuclei (%) [12]: 21%
- Population Healthy Nuclei (%) [12]: 68% and 76% and 75%
- Population Hoechst High Intensity Objects (%) [12]: 8% and 14%
- Population Mitochondria Different-Phenotype (%) [12]: 7% and 5% and 11%
- Population Normal (%) [12]: 91% and 85%
- Population Tubulin-Different-Phenotype (%) [12]: 67% and 60% and 42%
- Total Cell Count [12]: 108 and 85 and 70
